Measurements taken from ChEMBL document CHEMBL1134472, “Synthesis and NMR-driven conformational analysis of taxol analogues conformationally constrained on the C13 side chain” (2001).
Activity calls are given as the source filed them. The calls are words filed in the database; no cut-off is given here.

What was measured:
MCF7 = assay: Cytotoxicity against MCF-7 cells with reference to taxol; format: functional; settings: Homo sapiens
Method in brief: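 Result is the test compound's ED50 in MCF7 cells divided by the paclitaxel ED50 from the same cytotoxicity assay.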

[1] = biological target: Tubulin alpha chain (Sus scrofa) (UniProt P02550); assay: Tubulin binding with reference to taxol was determined by tubulin assembly assay
Method in brief: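 Activity is the ED50 in a tubulin assembly assay, given as a ratio to the paclitaxel ED50 from the same assay.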

Sequence of Tubulin alpha chain (Sus scrofa) (P02550 whole entry, looked up): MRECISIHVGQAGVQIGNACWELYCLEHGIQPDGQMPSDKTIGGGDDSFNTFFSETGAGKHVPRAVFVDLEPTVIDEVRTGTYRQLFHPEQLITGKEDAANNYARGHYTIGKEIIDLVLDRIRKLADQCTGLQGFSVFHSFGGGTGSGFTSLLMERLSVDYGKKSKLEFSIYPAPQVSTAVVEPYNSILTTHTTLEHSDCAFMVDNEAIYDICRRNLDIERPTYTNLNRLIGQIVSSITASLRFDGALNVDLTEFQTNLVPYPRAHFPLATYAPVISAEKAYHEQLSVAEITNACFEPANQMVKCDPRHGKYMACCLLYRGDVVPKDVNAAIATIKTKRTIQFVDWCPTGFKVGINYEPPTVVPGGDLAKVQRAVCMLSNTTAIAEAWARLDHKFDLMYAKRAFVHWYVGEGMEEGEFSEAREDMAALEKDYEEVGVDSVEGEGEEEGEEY

| SMILES | ED50/ED50(Taxol) (MCF7) [dimensionless ratio] | ED50/ED50(Taxol) (dimensionless ratio) [1] | ED50 [1] |
| --- | --- | --- | --- |
| CC(=O)O[C@H]1C(=O)[C@@]2(C)[C@H]([C@H](OC(=O)c3ccccc3)[C@]3(O)C[C@H](OC(=O)[C@H](O)[C@@H](NC(=O)c4ccccc4)c4ccccc4)C(C)=C1C3(C)C)[C@]1(OC(C)=O)CO[C@@H]1C[C@@H]2O [PACLITAXEL] | 4 |  |  |
| CC(=O)O[C@H]1C(=O)[C@@]2(C)[C@H]([C@H](OC(=O)c3ccccc3)[C@]3(O)CC(OC(=O)[C@@]4(O)CCc5ccccc5[C@@H]4NC(=O)c4ccccc4)C(C)=C1C3(C)C)[C@]1(OC(C)=O)CO[C@@H]1C[C@@H]2O (stereo not given in full) | 333 | 42 |  |
| CC(=O)O[C@H]1C(=O)[C@@]2(C)[C@H]([C@H](OC(=O)c3ccccc3)[C@]3(O)CC(OC(=O)[C@]4(O)Cc5ccccc5[C@@H]4NC(=O)c4ccccc4)C(C)=C1C3(C)C)[C@]1(OC(C)=O)CO[C@@H]1C[C@@H]2O (stereo not given in full) | 1600 |  | inactive |
| CC(=O)O[C@H]1C(=O)[C@@]2(C)[C@H]([C@H](OC(=O)c3ccccc3)[C@]3(O)CC(OC(=O)[C@@]4(O)Cc5ccccc5[C@@H]4NC(=O)c4ccccc4)C(C)=C1C3(C)C)[C@]1(OC(C)=O)CO[C@@H]1C[C@@H]2O (stereo not given in full) | 9 | 4 |  |
| CC(=O)O[C@@]12CO[C@@H]1C[C@H](O)[C@@]1(C)C(=O)[C@H](O)C3=C(C)C(OC(=O)[C@@]4(O)CCc5ccccc5[C@@H]4NC(=O)OC(C)(C)C)C[C@@](O)([C@@H](OC(=O)c4ccccc4)[C@H]21)C3(C)C (stereo not given in full) | 239 | 30 |  |
| CC(=O)O[C@@]12CO[C@@H]1C[C@H](O)[C@@]1(C)C(=O)[C@H](O)C3=C(C)C(OC(=O)[C@@]4(O)Cc5ccccc5[C@@H]4NC(=O)OC(C)(C)C)C[C@@](O)([C@@H](OC(=O)c4ccccc4)[C@H]21)C3(C)C (stereo not given in full) |  | 7 |  |
